These results are taken from article PMC3668520 (FEBS Open Bio, 2013).

The test system of test [1] is FLAG-tagged human EBI2 (p38 phosphorylation). Nature of the test: p38 phosphorylation in CHO cells stably expressing EBI2. Format: cell-based. The following applies: serum-starved CHO EBI2 cells; ptx-sensitive.
Test [2] has as its system B cells isolated from wt and EBI2-overexpressing C57BL/6 mice. Nature of the test: Ex vivo B cell chemotaxis. The format is cell-based, mouse. A digest of the protocol: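 B cells came from wt and EBI2-overexpressing C57BL/6 mice. 7α,25-OHC and/or test compound was placed in the lower chamber, and 200,000 cells went onto 5 μm-pore filters. After 5 h at 37 °C, migrated cells were quantified by CellTiterGlo luminescence. Agonist response is expressed as chemotactic index (four experiments). Inhibition was tested on EBI2-overexpressing cells with 0.1 nM 7α,25-OHC, relative to agonist alone (three experiments).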

The target in a further test is FLAG-tagged human EBI2 (Homo sapiens, UniProt P32249). Briefly: [35S]GTPγS binding to membranes from CHO cells stably expressing EBI2. The format is biochemical. A digest of the protocol: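 Membranes from CHO Flp-In cells stably expressing M1-FLAG-EBI2 or pcDNA5 (10 μg) were incubated 30 min with ligands and 1 nM [35S]GTPγS. WGA SPA beads (2.8 mg/mL) were then added for 30 min, followed by centrifugation and scintillation counting. Nonspecific binding was defined with 40 μM unlabelled GTPγS. Inhibition was run at 1 nM 7α,25-OHC. Agonist curves were run at 0, 100 nM, 1 μM and 10 μM antagonist. Kd and slope come from Schild regression (x-intercept). Three independent experiments.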
For orientation: GTPγS is a poorly hydrolysed GTP analogue; its binding reports G protein activation.

The test system of test [3] is FLAG-tagged human EBI2 (ERK1/2 phosphorylation). Briefly: ERK1/2 phosphorylation in CHO cells stably expressing EBI2. Format: cell-based. Particulars: 10 min, read-out: EC50, ERK1/2 activation.
A further test has as its system EBI2. Particulars: at 5 μM; ref PubChem BioAssay ID: 651636; cited from earlier work.

Chain of FLAG-tagged human EBI2 (P32249 whole entry): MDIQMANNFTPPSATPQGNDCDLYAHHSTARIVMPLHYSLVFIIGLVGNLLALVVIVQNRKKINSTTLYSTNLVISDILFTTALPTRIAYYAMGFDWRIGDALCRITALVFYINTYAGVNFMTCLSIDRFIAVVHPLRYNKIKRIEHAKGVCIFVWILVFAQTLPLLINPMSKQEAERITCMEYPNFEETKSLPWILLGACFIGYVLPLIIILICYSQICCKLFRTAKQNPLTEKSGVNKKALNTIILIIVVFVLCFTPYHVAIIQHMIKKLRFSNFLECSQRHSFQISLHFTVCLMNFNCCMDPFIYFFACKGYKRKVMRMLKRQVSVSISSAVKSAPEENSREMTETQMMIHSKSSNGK

In the case of `C[C@H](CCCC(C)(C)O)[C@H]1CC[C@H]2[C@@H]3[C@H](O)C=C4C[C@@H](O)CC[C@]4(C)[C@H]3CC[C@]12C` [7α,25-OHC, 7α,25-dihydroxycholesterol], the p38 activation entry in test [1] is recorded as “dose-dependently activated”. Further, the EC50 came to 0.1 nM in test [2] (Mus musculus, B-cell, read-out: EC50, chemotaxis); 1 nM on FLAG-tagged human EBI2; 3 nM in test [3]. Also, the “Concentration at which chemotaxis peaked” value in test [2] (both wt and EBI2-OE B cells) was 1 nM.
As for `O=C(/C=C/c1ccc(Cl)cc1)N1CCN(c2c(Cl)cccc2[N+](=O)[O-])CC1` [CID: 5804570], the “Suppression of 7α,25-OHC-induced β-arrestin recruitment” value in the test with EBI2 was “best compound”.
